According to ChEMBL document CHEMBL2034956, “Bioactive diterpenes from Callicarpa longissima” (J Nat Prod, 2012):
≈ marks a conversion by molar mass, not a printed value.

Legend:
Format in all cases: functional, cell-based
[1] = Antiinflammatory activity in human neutrophils assessed as inhibition of FMLP/CB-induced superoxide-anion generation incubated for 5 mins prior to FMLP/CB-challenge measured after 10 mins by spectrophotometry; conditions: Neutrophil
Procedure, shortened: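 Human neutrophils isolated by dextran sedimentation and Ficoll centrifugation. Superoxide anion measured as superoxide dismutase-inhibitable reduction of ferricytochrome c.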

[2] = Antiinflammatory activity in human neutrophils assessed as inhibition of FMLP/CB-induced elastase release using Meo-Suc-Ala-Ala-Pro-Val-p-nitroanilide as substrate incubated for 5 mins prior to FMLP/CB-challenge by spectrophotometry; conditions: Neutrophil
Procedure, shortened: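 Human neutrophils isolated by dextran sedimentation and Ficoll centrifugation before elastase release measurement.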

PC-3 = experiment: Antiproliferative activity against human PC3 cells after 48 hrs by SRB assay; conditions: PC-3, 48 h
Procedure, shortened: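 Cells seeded in RPMI 1640 with 5% fetal bovine serum at 37 °C, 5% CO2. After 24 h, two plates per line TCA-fixed as time-zero reference. Compound added, then 48 h further incubation at 37 °C. Cold TCA fixation, 0.4% w/v sulforhodamine B in 1% acetic acid for 10 min, acetic acid washes, dye solubilized in 10 mM Trizma base, absorbance 515 nm. IC50 is 50% absorbance reduction versus untreated cells.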

IC50 [1] [µg/mL] | IC50 [2] [µg/mL] | IC50 (PC-3) [µg/mL] | SMILES
> 10 | > 10 | – | COc1ccc(-c2oc3cc(OC)c(OC)c(O)c3c(=O)c2OC)cc1OC [ARTEMETIN]
> 10 | > 10 | – | CC(C)c1ccc2c(c1)CC[C@@H](C(C)(C)O)[C@]2(C)CCC(=O)O (relative stereo)
> 10 | > 10 | – | COc1ccc(-c2oc3cc(OC)c(OC)c(O)c3c(=O)c2OC)cc1
> 10 | > 10 | – | C=C(C)[C@@H]1CCC2=C[C@](O)(C(C)C)CC[C@@]23OC(=O)CC[C@@]13C (relative stereo)

Further lines, the compound ahead of its results:

SMILES | IC50 [1] [µg/mL] | IC50 [2] [µg/mL] | IC50 (PC-3) [µg/mL]
C[C@H]1[C@H](C)CC[C@]2(C(=O)O)CC[C@]3(C)C(=CC[C@@H]4[C@@]5(C)CC[C@H](O)C(C)(C)[C@@H]5CC[C@]43C)[C@H]12 [URSOLIC ACID] | 2.79 (≈ 6.11 µM) | 5.21 (≈ 11.4 µM) | > 10
C=C(C)[C@@H]1CCC2=C[C@]3(C(C)C)CC[C@]2(OO3)[C@@]1(C)CCC(=O)O (relative stereo) | 3.14 (≈ 9.39 µM) | 4.66 (≈ 13.9 µM) | > 10
CC1=CC(=O)[C@H]2C(C)(C)CCC[C@]2(C)[C@H]1CC/C(C)=C/C(=O)O [CALLILONGISIN D] | 5.09 (≈ 16 µM) | > 10 | > 10
C=C1CC[C@H]2C(C)(C)C(=O)CC[C@]2(C)[C@H]1CC/C(C)=C/C(=O)O | 9.31 (≈ 29.2 µM) | > 10 | > 10
C=C1C[C@@H](O)[C@H]2C(C)(C)CCC[C@]2(C)[C@H]1CC/C(C)=C/C(=O)O | > 10 | > 10 | –
